Holding throughout (type): functional
Holding throughout (conditions): read-out: ED50 (the source's name)

A short description of experiment [1]: Cytotoxicity against human UISO-SQC1 cells. Put shortly:
(§1)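 Cultured human carcinoma lines were used: colon HCT-15, cervical UISO-SQC-1 and ovarian OVCAR-5. Cells were exposed to a series of concentrations of the purified glycosides, and the cell inhibitory concentration was determined. Maintenance and assay details follow an earlier procedure that is not given here.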

Experiment [2] relates to OVCAR-5. Briefly: Cytotoxicity against human OVCAR5 cells. Put shortly: as §1
The test system of experiment [3] is HCT-15. Briefly: Cytotoxicity against human HCT15 cells. Put shortly:
as §1

In brackets after ≈: the same amount, converted by molar mass.

For `CCCCCCCCCCCC(=O)O[C@H]1[C@H](O[C@@H]2[C@@H](O)[C@H]3OC(=O)CCCCCCCCCC(CCCCC)O[C@@H]4O[C@H](CO)[C@@H](O)[C@H](O)[C@H]4O[C@H]3O[C@H]2C)O[C@@H](C)[C@H](O[C@@H]2O[C@@H](C)[C@H](OC(=O)C(C)CC)[C@@H](OC(=O)C(C)C(C)O)[C@H]2O[C@H]2O[C@H](CO)[C@@H](O)[C@H](O)[C@H]2O)[C@H]1O` (some centres undefined) [ARBORESIN 5], the EC50 in experiment [1], in experiment [2] and in experiment [3] was over 5 mg/L throughout.
Regarding `CCCCCCCCCCCC(=O)O[C@H]1[C@H](O[C@@H]2[C@@H](O)[C@H]3OC(=O)CCCCCCCCCC(CCCCC)O[C@@H]4O[C@H](CO)[C@@H](O)[C@H](O)[C@H]4O[C@H]3O[C@H]2C)O[C@@H](C)[C@H](O[C@@H]2O[C@@H](C)[C@H](OC(=O)CCC)[C@@H](OC(=O)C(C)C(C)O)[C@H]2O[C@H]2O[C@H](CO)[C@@H](O)[C@H](O)[C@H]2O)[C@H]1O` (some centres undefined) [ARBORESIN 4], the EC50 in experiment [1], in experiment [2] and in experiment [3] was over 5 mg/L in each case.
On to `C/C=C/C(=O)O[C@@H]1[C@@H](OC(=O)C(C)C(C)O)[C@@H](O[C@H]2O[C@H](CO)[C@@H](O)[C@H](O)[C@H]2O)[C@H](O[C@@H]2[C@@H](O)[C@@H](OC(=O)CCCCCCCCCCC)[C@H](O[C@@H]3[C@@H](O)[C@H]4OC(=O)CCCCCCCCCC(CCCCC)O[C@@H]5O[C@H](C)[C@@H](O)[C@H](O)[C@H]5O[C@H]4O[C@H]3C)O[C@H]2C)O[C@H]1C` (some centres undefined) [MURUCIN 7], for which the EC50 in experiment [1] was over 5 mg/L; in experiment [2] it was 4.5 mg/L (≈ 3.33 µM); in experiment [3], over 5 mg/L.
With `CCCCCCCCCCCC(=O)O[C@H]1[C@H](O[C@@H]2[C@@H](O)[C@H]3OC(=O)CCCCCCCCCC(CCCCC)O[C@@H]4O[C@H](CO)[C@@H](O)[C@H](O)[C@H]4O[C@H]3O[C@H]2C)O[C@@H](C)[C@H](O[C@@H]2O[C@@H](C)[C@H](OC(=O)CC)[C@@H](OC(=O)C(C)C(C)O)[C@H]2O[C@H]2O[C@H](CO)[C@@H](O)[C@H](O)[C@H]2O)[C@H]1O` (some centres undefined) [ARBORESIN 3], the EC50 in experiment [1], in experiment [2] and in experiment [3] was over 5 mg/L throughout.
`C/C=C(\C)C(=O)O[C@@H]1[C@@H](OC(=O)C(C)C(C)O)[C@@H](O[C@H]2O[C@H](CO)[C@@H](O)[C@H](O)[C@H]2O)[C@H](O[C@@H]2[C@@H](O)[C@@H](OC(=O)CCCCCCCCCCC)[C@H](O[C@@H]3[C@@H](O)[C@H]4OC(=O)CCCCCCCCCC(CCCCC)O[C@@H]5O[C@H](C)[C@@H](O)[C@H](O)[C@H]5O[C@H]4O[C@H]3C)O[C@H]2C)O[C@H]1C` (some centres undefined) [MURUCIN 8]: the EC50 in experiment [1], in experiment [2] and in experiment [3] was over 5 mg/L each time.
As for `CCCCCCCCCCCC(=O)O[C@H]1[C@H](O[C@@H]2[C@@H](O)[C@H]3OC(=O)CCCCCCCCCC(CCCCC)O[C@@H]4O[C@H](CO)[C@@H](O)[C@H](O)[C@H]4O[C@H]3O[C@H]2C)O[C@@H](C)[C@H](O[C@@H]2O[C@@H](C)[C@H](OC(C)=O)[C@@H](OC(=O)C(C)C(C)O)[C@H]2O[C@H]2O[C@H](CO)[C@@H](O)[C@H](O)[C@H]2O)[C@H]1O` (some centres undefined) [ARBORESIN 2], the EC50 in experiment [1] was over 5 mg/L; in experiment [2], 4.2 mg/L (≈ 3.13 µM); in experiment [3], over 5 mg/L.
As to `CCCCCCCCCCCC(=O)O[C@H]1[C@H](O[C@@H]2[C@@H](O)[C@H]3OC(=O)CCCCCCCCCC(CCCCC)O[C@@H]4O[C@H](CO)[C@@H](O)[C@H](O)[C@H]4O[C@H]3O[C@H]2C)O[C@@H](C)[C@H](O[C@@H]2O[C@@H](C)[C@H](O)[C@@H](OC(=O)C(C)C(C)O)[C@H]2O[C@H]2O[C@H](CO)[C@@H](O)[C@H](O)[C@H]2O)[C@H]1O` (some centres undefined) [ARBORESIN 1], the figures for the EC50 in experiment [1], in experiment [2] and in experiment [3] were over 5 mg/L, 5 mg/L (≈ 3.85 µM) and over 5 mg/L, respectively.
`CCCCCCCCCCCC(=O)O[C@H]1[C@H](O[C@@H]2[C@@H](O)[C@H]3OC(=O)CCCCCCCCCC(CCCCC)O[C@@H]4O[C@H](C)[C@@H](O)[C@H](O)[C@H]4O[C@H]3O[C@H]2C)O[C@@H](C)[C@H](O[C@@H]2O[C@@H](C)[C@H](O)[C@@H](O)[C@H]2O[C@H]2O[C@H](CO)[C@@H](O)[C@H](O)[C@H]2O)[C@H]1O` (some centres undefined) [MURUCIN 9]: the EC50 was over 5 mg/L in experiment [1], 4 mg/L (≈ 3.38 µM) in experiment [2] and over 5 mg/L in experiment [3].

The values are drawn from ChEMBL document CHEMBL1157963, “Characterization of pentasaccharide glycosides from the roots of Ipomoea arborescens” (2006).
